UPR CHOP act: apoptotic UPR (CHOP) activation; hit rate 0.34% among 330,000; activation, % at 10 µM; CHO-CHOP luciferase reporter, luminescence; percent of tunicamycin response over DMSO baseline; AID 449763;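 active = at 10 µM dose, activation of 40% or more, normalized to positive control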
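System: CHO-CHOP luciferase reporter cell line; amount: 500 cells/well; buffer or medium: F12 medium containing 10% fetal bovine serum; incubation: 6 h compound exposure at 37 °C after overnight seeding; measured by: luciferase luminescence after 10 min with Steady-Glo reagent; evaluation: % reporter activation, DMSO baseline versus tunicamycin full activation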
tim10-1 inh: inhibits growth of tim10-1 mutant yeast; inhibition, % at 20 µM; hit rate 2.2% among 330,000; S. cerevisiae tim10-1 ts strain growth, BacTiter-Glo, 24 h;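 active = inhibition of at least 40%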;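 note: mutant grown at 25 °C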
TIM10 inh: growth inhibitors of TIM10 yeast strain. S. cerevisiae TIM10 strain growth, BacTiter-Glo luminescence, 24 h. inhibition, % at 10 µM. hit rate 1.4% among 330,000. AID 463195;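 active = inhibition of 40% or more at the single tested concentration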;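 note: wild-type TIM10 isogenic control strain grown at permissive 25 °C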
UPR XBP1 act: adaptive UPR (XBP1) activation | hit rate 0.33% among 330,000 | CHO-XBP1 luciferase reporter, IRE1-XBP1 UPR activation, luminescence; percent of tunicamycin response, DMSO as zero | AID 463104 | activation, % at 20 µM;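 active = versus positive control, 20 µM dose yields 30% or more activation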
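Material: IRE1-XBP1 luciferase reporter CHO line / Quantity: one thousand reporter cells per well / Buffer or medium: F12 with 10% serum / Compound: 20 µM single concentration, DMSO 1% / Times: 6 h treatment, 37 °C / Detection: Steady-Glo luciferase glow luminescence, 10 min after reagent addition / Benchmarks: tunicamycin high, DMSO low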
tim23-1 inh: tim23-1 yeast growth inhibition. hit rate 1.3% among 330,000. AID 463212. inhibition, % at 20 µM. S. cerevisiae tim23-1 growth, BacTiter-Glo luminescence, 24 h;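 active = growth inhibition of the mutant yeast at or above 50%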;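 note: temperature-sensitive mutant grown at 25 °C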
TIM10 conf: confirmation of TIM10 yeast growth inhibitors | S. cerevisiae tim10 strain growth, BacTiter-Glo luminescence, 24 h | AID 463215 | hit rate 63% among 4,600 | shares compounds with TIM10 inh | inhibition, % at 10 µM;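 active = inhibition of yeast growth at or above a set limit in either of two replicates at 10 µM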; note: this counterscreen used the strain with wild-type TIM10
Each line names hits and unclear results; the compound was inactive in the other large screens (follow-up assays come after a bar, where shown). The list is not random: actives were taken first. Their share in the collection is about 3.9%.

Cc1ccc(C(=O)Nc2ccc(S(=O)(=O)N3CCOCC3)cc2)cc1Br	none
O=C(NCc1ccccn1)C(=O)NCC1OCCN1S(=O)(=O)c1ccc(Cl)cc1 (centres undefined)	none
COc1ccc(C2(O)CCN(CC(=O)Nc3nc(-c4ccccc4)cs3)CC2)cc1	TIM10 inh 52 | TIM10 conf 43
CSc1ccc(C(=O)C2CCCN(C(=O)c3ccc4c(c3)no[n+]4[O-])C2)cc1 (centres undefined)	TIM10 inh 46 | TIM10 conf 35
O=C(N/N=C/C=C\c1ccco1)c1ccccn1	TIM10 inh 90 | TIM10 conf inactive
CC(=O)/C(=C/c1ccc(N(C)C)cc1)C(=O)c1ccccc1	TIM10 inh 41 | TIM10 conf inactive
COCCNC(=O)c1cc(-c2ccccc2)nn1CC1CC(c2cccnc2)=NO1 (centres undefined)	none
Oc1ccc(Br)cc1/C=N/n1c(C2CCCCC2)n[nH]c1=S	TIM10 inh 44 | TIM10 conf 56
O=C(Nc1ccc(-c2cn3ccsc3n2)cc1)C1CC1	TIM10 inh 57 | TIM10 conf inactive
CC(C)(C)c1nnc(NC(=S)Nc2ccccc2)s1	TIM10 inh 45 | TIM10 conf inactive
COC(=O)c1ccc(/C=C/C(=O)OCC(=O)Nc2cc(C)on2)cc1	none
O=[N+]([O-])c1ccc(Sc2nc3ccccc3o2)c([N+](=O)[O-])c1	TIM10 inh 47 | TIM10 conf 68
O=C(NC(=S)NCCC1=CCCCC1)c1cccnc1	TIM10 inh 54 | TIM10 conf 48
COc1cccc(NC(=O)CCN2C(=O)c3ccccc3Sc3ncccc32)c1	none
O=S(=O)(c1ccc(NC(=S)N/N=C/c2ccc(Oc3ccccc3)cc2)cc1)N1CCOCC1	none
CC(C)CC(=O)NC(=S)Nc1cccc(NC(=O)c2ccccc2)c1	TIM10 inh 47 | TIM10 conf 33
N/C(=N\OC(=O)COc1ccc2ccccc2c1)c1ccncc1	none
O=C(COc1ccccc1)N=C1SC2CS(=O)(=O)CC2N1c1ccc(F)cc1 (centres undefined)	none
CC12CCC(C)(c3nc4ccccc4nc31)C2(C)C	none
N#Cc1ccc(C(=O)OCC(=O)Nc2cccc(S(=O)(=O)NC3=NCCC3)c2)cc1	none
CCN1C(=O)/C(=C/c2nc3ccccc3c(=O)n2-c2ccccc2)c2ccccc21	TIM10 inh 43 | TIM10 conf inactive
O=C(Nc1ccc(Cl)c([N+](=O)[O-])c1)C(Sc1ccccc1)c1ccccc1 (centres undefined)	TIM10 inh 42 | TIM10 conf 43
CSC1=C(C#N)C(=O)NC(c2ccc(Cl)cc2)S1 (centres undefined)	TIM10 inh 46 | TIM10 conf inactive
CCOC(=O)c1sc2ncnc(Nc3cccc(C(=O)O)c3)c2c1C	none
O=C(COC(=O)c1cccs1)NCCc1ccc(F)cc1	none
COc1ccc(/C=N/NC(=S)N[C@H]2CC3CCC2C3)cc1 (some centres undefined)	TIM10 inh 47 | TIM10 conf 36
COc1cccc(CN(C)C(=S)Nc2ccc(C)c(C)c2)c1	TIM10 inh 46 | TIM10 conf inactive
Cc1cccc(C)c1NC(=S)NC(=O)c1ccc(Br)o1	TIM10 inh 42 | TIM10 conf 43
C[n+]1ccc(C(=O)Nc2ccccc2Cl)cc1	none
CCC(C(=O)Nc1cc(C)nn1-c1nc(C)cc(C)n1)c1ccccc1 (centres undefined)	TIM10 inh 44 | TIM10 conf inactive
O=C(CNS(=O)(=O)c1ccc(Br)s1)NCC1COc2ccccc2O1 (centres undefined)	TIM10 inh 61 | TIM10 conf 49
CC(C)C(=O)Nc1c2c(nn1-c1ccc(F)cc1)CS(=O)(=O)C2	none
COc1cccc(-c2csc(N3CCN(C(=O)NC45CC6CC(CC(C6)C4)C5)CC3)n2)c1	TIM10 inh 42 | TIM10 conf inactive
N=c1n(N)c2ccccc2n1CC(=O)c1ccc(Br)cc1	none
O=C(/C=C/c1ccc(Br)cc1)c1ccc(NC2=NCCCS2)cc1	TIM10 inh 52 | TIM10 conf inactive
CC(C)CC(=O)NC(=S)Nc1ccc(NC(=O)c2cccs2)cc1	TIM10 inh 51 | TIM10 conf inactive
O=C(Nc1ccc2c(c1)OCO2)c1c[nH]c(=O)n(-c2ccc(F)cc2)c1=O	none
Cc1cc(C)nc(N/N=C/c2ccccc2OCc2cccc(Br)c2)n1	TIM10 inh 48 | TIM10 conf inactive
Cc1cc(C)c(C)c(S(=O)(=O)N2CCC(C(=O)N3CCCCCCC3)CC2)c1C	none
Clc1c(CSc2nc3ccccc3o2)nc2ccccn12	TIM10 inh 43 | TIM10 conf inactive
CSc1cc(-c2ccc(Cl)cc2)c(C(=O)NN)s1	TIM10 inh 44 | TIM10 conf 27
CCc1n[nH]c(=S)n1/N=C/c1cc(Br)c(OC)cc1OC	TIM10 inh 53 | TIM10 conf inactive
Cc1c(NC(=S)NC(=O)c2cccc(Cl)c2)c(=O)n(-c2ccccc2)n1C	none
O=C(N/N=C\C=C\c1ccco1)c1cc(-c2ccc3ccccc3c2)n[nH]1	TIM10 inh 52 | TIM10 conf 40
CCOCCCNC1=C(Cl)C(=O)c2ccccc2C1=O	none
N/C(=N\OC(=O)C1CC1)c1ccc([N+](=O)[O-])s1	none
O=C(ONc1ccc(N=NC(=O)c2ccccc2O)cc1)c1ccccc1	TIM10 inh 42 | TIM10 conf inactive
O=C1CN(C(=O)COc2c(F)c(F)cc(F)c2F)c2ccccc2N1	none
COc1ccc(C(=O)NNC(=O)c2ccc3ccccc3n2)cc1	none
CCCn1cc(NC(=O)c2cc(-c3ccccc3)on2)cn1	TIM10 inh 43 | TIM10 conf 41
O=C(CNC(=O)c1cc(Cl)cc([N+](=O)[O-])c1)OCC(=O)N1CCCCC1	none
CCOc1ccc(S(=O)(=O)n2c([N+](=O)[O-])cnc2C)c(C)c1C	TIM10 inh 97 | TIM10 conf inactive
O=C(NC12CC3CC(CC(C3)C1)C2)c1ccc(-c2ccc(Br)cc2)o1	TIM10 inh 49 | TIM10 conf 54
COc1ccc(CC(=O)OCC(=O)N2CCCc3ccccc32)cc1OC	none
CCn1cc(/C=C(\NC(=O)c2cc(OC)c(OC)c(OC)c2)C(=O)NCCN2CCOCC2)c2ccccc21	TIM10 inh 97 | TIM10 conf inactive
Cc1ccc(NC(=O)CN2C(=O)c3ccccc3C2=O)c(C)c1	TIM10 inh 97 | TIM10 conf inactive
CC1CCCC(C)N1CCNC(=O)CCc1nnc2n(Cc3ccccc3)c(=O)c3ccccc3n12 (centres undefined)	none
Oc1ccc(/C=N/n2c(C3CCCCC3)n[nH]c2=S)c(O)c1	none
